{"data": "Results from different studies", "target": "Activin receptor type-2A (ACVR2A, Homo sapiens, UniProt P27037)"}
{"Compound": "C[C@H](c1ccnc(Nc2nc3ccc(-c4cc(N(C)C)ncn4)cc3[nH]2)c1)N1CCN(C(=O)CC(F)(F)F)CC1", "effect on": "cell-free assay", "technique": "competition with immobilised ligand", "tested at": "0.1 µM", "remaining binding": "100%"}
{"Compound": "CN(C)c1ncc(F)c(-c2cnn3ncccc23)n1", "effect on": "binding", "tested at": "1 µM", "remaining binding": "95%"}
{"Compound": "CC(=O)Nc1c(C(C)=O)c(=O)n(C)c2nc(-c3ccc(Cl)cc3Cl)c(-c3ccc(Cl)cc3)cc12", "effect on": "cell-free assay", "technique": "competition with immobilised ligand", "tested at": "1 µM", "remaining binding": "100%"}
{"Compound": "N[C@@H]1CCN(c2nccc(-c3cnn4ncccc34)n2)C1", "effect on": "binding", "tested at": "1 µM", "remaining binding": "100%"}
{"Compound": "FC(F)(F)Oc1cccc(-c2cnc3ccc(-c4ccncc4)nn23)c1", "effect on": "cell-free assay", "technique": "competition with immobilised ligand", "tested at": "5 µM", "remaining binding": "77%"}
{"Compound": "CN(CCCC(F)(F)F)c1nccc(-c2cnn3ncccc23)n1", "effect on": "binding", "tested at": "1 µM", "remaining binding": "100%"}
{"Compound": "COc1cnc(Nc2cccc(S(N)(=O)=O)c2)nc1N1CCN(c2ccccc2)C(=O)C1", "effect on": "binding", "technique": "competition with immobilised ligand", "tested at": "1 µM", "remaining binding": "100%"}
{"Compound": "O=C(Nc1cccnn1)N1CCC(=Cc2cccc(Oc3ccc(C(F)(F)F)cn3)c2)CC1", "effect on": "cell-free assay", "technique": "competition with immobilised ligand", "tested at": "1 µM", "remaining binding": "100%"}
{"Compound": "O=C(c1ccc(Nc2ncc(Cl)c(-c3ccc(Cl)s3)n2)cc1)N1CCC(N2CCCC2)CC1", "effect on": "binding", "technique": "competition with immobilised ligand", "tested at": "1 µM", "remaining binding": "71%"}
{"Compound": "O=C(NCCCC1CCCCC1)c1ccc(CNC(=O)c2cnn(-c3ccccc3)c2C(F)(F)F)cc1", "effect on": "cell-free assay", "technique": "competition with immobilised ligand", "tested at": "0.1 µM", "remaining binding": "83%"}
{"Compound": "Cc1cnn2ncc(-c3ccnc(N(C)C)n3)c2c1", "effect on": "binding", "tested at": "1 µM", "remaining binding": "74%"}
{"Compound": "C[C@@H](c1ccc(-n2cnc3c(N)ncnc32)cc1)N1CCc2nn(C)c(Cc3ccccc3)c2C1=O", "effect on": "binding", "technique": "competition with immobilised ligand", "tested at": "0.1 µM", "remaining binding": "92%"}
{"Compound": "O=c1nc(-c2ccccn2)sc2ccccc12", "effect on": "cell-free assay", "technique": "competition with immobilised ligand", "tested at": "1 µM", "remaining binding": "91%"}
{"Compound": "c1cnn2ncc(-c3ccnc(N4CCC45COC5)n3)c2c1", "effect on": "binding", "tested at": "1 µM", "remaining binding": "99%"}
{"Compound": "O=C(Nc1c[nH]nc1C(=O)NC1CCNCC1)c1cc(F)cc(F)c1", "effect on": "binding", "technique": "competition with immobilised ligand", "tested at": "1 µM", "remaining binding": "100%"}
{"Compound": "c1cncc(-c2cccc(Nc3nccc(NC4CCCCC4)n3)c2)c1", "effect on": "binding", "technique": "competition with immobilised ligand", "tested at": "10 µM", "remaining binding": "70%"}
{"Compound": "CN(c1nccc(-c2cnn3ncccc23)n1)C1CC1", "effect on": "binding", "tested at": "1 µM", "remaining binding": "100%"}
{"Compound": "O=C(NCCCN1CCOCC1)c1ccc(Nc2nccc(-c3cc4ccccc4s3)n2)cc1", "effect on": "binding", "technique": "competition with immobilised ligand", "tested at": "1 µM", "remaining binding": "58%"}
{"Compound": "CN([C@@H]1CCc2c(CC(=O)O)c3ccccc3n2C1)S(=O)(=O)c1ccc(F)cc1", "effect on": "cell-free assay", "technique": "competition with immobilised ligand", "tested at": "1 µM", "remaining binding": "100%"}
{"Compound": "O=C(c1ccc(Nc2ncc(Cl)c(-c3cc4ccccc4s3)n2)cc1)N1CCC(N2CCCC2)CC1", "effect on": "binding", "technique": "competition with immobilised ligand", "tested at": "1 µM", "remaining binding": "64%"}
{"Compound": "CN(C)CC#Cc1ccc(OCCCc2sc(N3CCc4cccc(C(=O)Nc5nc6ccccc6s5)c4C3)nc2C(=O)O)c(F)c1", "effect on": "cell-free assay", "technique": "competition with immobilised ligand", "tested at": "1 µM", "remaining binding": "94%"}
{"Compound": "C[C@@H]1CCN(c2nccc(-c3cnn4ncccc34)n2)C1", "effect on": "binding", "tested at": "1 µM", "remaining binding": "100%"}
